# Assay outcomes deposited in PubChem by The Scripps Research Institute Molecular Screening Center.
# Rows were chosen to be rich in hits. Some 4.6% of all compounds tested hit in one or more screens of this group.
# TAAR1 ag = human TAAR1 agonism; Q96RJ0; 0.99% of 360,000 active; CHO RD-HGA16 TAAR1, Fluo-8 calcium fluorescence; vehicle wells 0%, saturating PEA agonist 100%; activation, % at 3 µM; AID 624467;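 active means activation above the mean activation of all test compounds in the run plus 3 SD, cut at about 38% in these data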
#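 System: CHO RD-HGA16 cells carrying human TAAR1 plus Gα16; Incubation: 17-24 h seeding, 75 min 37 °C dye, 30 min RT; Measured by: Fluo-8 fluorescence, 5 s baseline then 140 s kinetic read; Control set: DMSO and PEA EC100; Replication: single well for each compound.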
# OX1R antag-1 = antagonists of human orexin 1 receptor; O43613; CHO/OX1R cells, Fluo-8 calcium fluorescence, orexin A; inhibition, % at 5 µM; 0.43% of 330,000 active; AID 434989;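 active means inhibition above its plate's threshold, mean inhibition of all tested compounds on the plate plus 3 SD, cut at about 37% in these data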;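 further: 0% = orexin A challenge wells and 100% = SB-334867-A antagonist wells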
# OX1R antag-2 = blocks the human orexin 1 receptor | O43613 | OX1R-expressing cells, FRET antagonist read-out | inhibition, % at 6.6 µM | 1.8% of 330,000 active | AID 485270; in the data active means inhibition mostly above about 38%, no sharp cut-off; inactive means mostly below about 40%;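 further: 0% = agonist challenge alone and 100% = reference antagonist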
# TAAR1 antagonist = antagonists of human TAAR1 | inhibition, % at 3 µM | Q96RJ0 | CHO RD-HGA16 TAAR1, Fluo-8 calcium fluorescence, antagonist | 1.5% of 360,000 active | AID 624466;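 active means inhibition above a per-plate cutoff, the mean inhibition of test compounds on that plate plus 3 SD, cut at about 49% in these data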;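 further: 0% = DMSO plus EC80 beta-PEA response and 100% = DMSO alone without agonist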
#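 Test system – hTAAR1-expressing CHO RD-HGA16 cells, Gα16-coupled · Also added – β-PEA at EC80 concentration, post-compound challenge · Compound – 3 µM, single point · Incubation – dye loading 75 min at 37 °C, then 30 min room temperature · Measured by – Fluo-8 intracellular calcium dye fluorescence, real-time kinetic reads · Benchmarks – vehicle and agonist controls · Replicates – singlicate, one well per test compound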
# GPR7 antagonist = blocks human GPR7 receptor signaling. GPR7-expressing cells, fluorescence antagonist assay. 1.1% of 290,000 active. inhibition, % at 4.4 µM; in the data active means inhibition above about 16%, passing the limit was not always enough;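 further: cells stimulated with the agonist NPW; 0% = agonist with vehicle and 100% = vehicle without agonist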
# Target sequence (P48145 whole entry, looked up): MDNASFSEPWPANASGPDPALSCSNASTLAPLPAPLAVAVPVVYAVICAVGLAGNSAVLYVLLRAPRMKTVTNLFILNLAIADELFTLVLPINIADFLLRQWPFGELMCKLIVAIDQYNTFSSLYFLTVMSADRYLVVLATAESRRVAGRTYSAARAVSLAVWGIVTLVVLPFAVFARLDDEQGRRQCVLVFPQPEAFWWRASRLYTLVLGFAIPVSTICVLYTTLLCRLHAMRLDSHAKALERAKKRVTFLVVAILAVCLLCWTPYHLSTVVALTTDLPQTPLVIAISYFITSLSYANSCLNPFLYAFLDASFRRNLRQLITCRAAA
# CHO parental Ca = signal in parental CHO cells, OX1R antagonist counter-screen | parental CHO-K1, ATP-induced calcium, Fluo-8 fluorescence | inhibition, % at 5.6 µM | 0.63% of 330,000 active | AID 463079;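 active means inhibition above that plate's mean sample inhibition plus 3 SD, cut at about 26% in these data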;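 further: 0% = ATP-challenged DMSO wells and 100% = DMSO wells without ATP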
#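 Assay system: untransfected parental CHO cell line. Also added: ATP agonist challenge. Dosing: one dose, 5.6 µM nominal. Measured by: Fluo-8 fluorescence. Read-out: % inhibition. Benchmarks: ATP wells versus no-ATP DMSO wells. Repeats: no replicates.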
# TAAR1 ag confirm = confirmation of human TAAR1 agonists | activation, % at 3 µM | shares compounds with TAAR1 ag | AID 651783 | CHO RD-HGA16 TAAR1, Fluo-8 calcium fluorescence; scaled: DMSO 0%, maximal phenethylamine 100% | 82% of 2,400 active;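 active means activation above a cutoff set at the run's mean compound activation plus 3 SD, cut at about 39% in these data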
# Ga16 nonsel ag = counter-screen for TAAR1 agonists: nonselective agonists in parental cells; shares compounds with TAAR1 ag; CHO-Ga16 parental, Fluo-8 calcium fluorescence; normalized to maximal ATP response, DMSO zero; activation, % at 3 µM; 50% of 2,400 active; AID 651787;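 active means activation above the run cutoff, the mean activation over all tested wells plus 3 SD, cut at about 12% in these data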;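 further: 0% = DMSO wells and 100% = maximal ATP response on the peak over basal ratio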
# TAAR1 desensitize = TAAR1 response desensitization, agonist counter-screen; shares compounds with TAAR1 ag; CHO RD-HGA16 hTAAR1, Fluo-8 calcium, beta-PEA response inhibition; inhibition, % at 3 µM; 46% of 2,400 active; AID 651951;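 active means inhibition above the run cutoff, the mean inhibition of all test compounds plus 3 SD, cut at about 49% in these data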;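 further: beta-PEA stimulus applied at its EC80; loss of beta-PEA calcium signal after compound pretreatment read as receptor desensitization; 0% = DMSO with beta-PEA at EC80 and 100% = DMSO alone without agonist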
# Ga16 antag count = nonselective Ga16 antagonist in TAAR1 agonist counter-screen; shares compounds with TAAR1 ag; CHO-Ga16 ATP-induced calcium, Fluo-8 fluorescence; inhibition, % at 3 µM; 39% of 2,400 active; AID 651952;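 active means inhibition above the plate's mean compound inhibition plus 3 SD, computed per plate, cut at about 22% in these data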;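 further: 0% = EC80 ATP with DMSO and 100% = DMSO wells without ATP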
# Numbers without * were called inactive; · = no result given.
SMILES,TAAR1 ag,OX1R antag-1,OX1R antag-2,TAAR1 antagonist,GPR7 antagonist,CHO parental Ca,TAAR1 ag confirm,Ga16 nonsel ag,TAAR1 desensitize,Ga16 antag count
O=C(Nc1ccc(C2SCCS2)cc1)c1ccccc1,63.1*,-11.9,7.2,46.2,8.3,-2.7,61.6*,28.4*,47.7,36.3*
O=C(CCc1ccccc1)NNC(=S)NC(=O)c1ccccc1,87.7*,-1.7,-3.0,17.2,-3.0,-1.8,74.8*,55.5*,34.0,25.0*
CCCOC(=O)Cn1c(=O)c2cc3c(=O)n(CC(=O)OCCC)c(=O)c3cc2c1=O,52.8*,·,·,11.6,-3.2,·,5.7,2.9,-4.8,6.0
COc1ccc(NC(=O)CSc2ccccc2)c([N+](=O)[O-])c1,0.9,-35.4,8.7,-7.6,-7.6,-9.8,·,·,·,·
CC(C)N(Cc1nccn1C)C(=O)c1cc(COc2ccc3ncccc3c2)on1,3.6,-10.0,22.4,-3.6,-7.2,1.6,·,·,·,·
CC(C)(C)NCc1ccc(OCc2cccs2)cc1,1.7,-26.3,13.8,-19.4,-4.1,-7.6,·,·,·,·
Cc1nc2ccc(NC(=O)C3CCN(S(=O)(=O)c4cccs4)CC3)cc2s1,41.3*,-16.2,16.4,-4.6,9.6,-5.8,8.1,11.9*,11.8,12.8
O=C(NNC(=O)c1ccc(NC(=O)c2ccccc2)cc1)c1ccccc1,60.9*,-22.1,12.3,16.4,2.6,-2.9,22.0,0.3,14.0,3.5
Cc1ccsc1/C=N/n1c(COc2ccccc2)n[nH]c1=S,-1.4,-15.9,27.9,-3.2,-1.3,-7.8,·,·,·,·
Cc1ccc(OP(=O)(Nc2c(C)n(C)n(-c3ccccc3)c2=O)Oc2ccc(C)cc2)cc1,50.3*,-32.3,11.1,5.4,2.7,-17.1,27.3,7.6,7.9,5.5
COc1ccc(S(=O)(=O)Cc2ccc(C(=O)N3CCN(c4cc(C)ccc4C)CC3)o2)cc1,-1.3,-32.8,14.4,20.4,12.0,-30.1,·,·,·,·
COc1ccc(NC(=O)Nc2ccc3c(c2)C(=O)N([C@@H](C)CO)C[C@@H](C)[C@@H](CN(C)S(=O)(=O)c2cccs2)O3)cc1,2.3,-6.3,9.5,-2.5,·,-9.1,·,·,·,·
COc1ccc(-c2csc(C(O)c3ccc(F)c(F)c3)n2)cc1 (stereo not given),57.3*,·,·,77.3*,·,·,51.5*,33.2*,70.1*,53.2*
